Results from publication PMC11831733 (RSC Advances, 2025).
In brackets after ≈: the same amount, converted by molar mass.

Assays:
[1] = Cytotoxicity, resazurin microplate assay; format: cell-based; conditions: human, NCI-H187 cells (human small-cell lung cancer, ATCC CRL-5804)
Outline: (§1)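 Test compound and cell suspension were combined in triplicate wells and kept at 37 °C in humidified 5% CO2 for 3 d (MCF-7) or 5 d (NCI-H187). A 62.6 μg mL−1 resazurin solution was then added, followed by 4 h at 37 °C. Fluorescence was read bottom-mode at excitation 530 nm and emission 590 nm, and the blank was subtracted.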

[2] = Cytotoxicity, resazurin microplate assay; format: cell-based; conditions: human, MCF-7 cells (human breast cancer, ATCC HTC-22)
Outline: as §1

[3] = in vitro; format: cell-based, African green monkey; conditions: African green monkey, Cytotoxicity (IC50, μM) Vero
[4] = tested on: C. acutatum (BCC 58146); assay: microbe, parasite or virus in culture; format: cell-based; conditions: Colletotrichum acutatum, read-out: Anti-phytopathogenic fungal (MIC, μM) C. acutatum
[5] = tested on: A. brassicicola (BCC 42724); assay: microbe, parasite or virus in culture; format: cell-based; conditions: Alternaria brassicicola, read-out: Anti-phytopathogenic fungal (MIC, μM) A. brassicicola
[6] = tested on: Vero cells (African green monkey kidney fibroblast); assay: in vitro; format: cell-based; conditions: read-out: Cytotoxicity (IC50, μM) Vero
[7] = tested on: all cell lines tested (Plasmodium falciparum, mammalian, and fungal); assay: Antiproliferative activity over all cell lines tested; format: cell-based; conditions: P. falciparum, mammalian and fungal cells

Row | SMILES | IC50 at 5 d [1] [µM] | IC50 at 3 d [2] [µM] | IC50 at 4 d [3] [µM] | MIC [4] [µM] | MIC [5] [µM] | IC50 [6] [µM] | antiproliferative activity profile (in words) [7]
1 | COc1cc2oc3cc(C)cc(O)c3c(=O)c2c(C)c1O [Compound 3, 1,7-dihydroxy-6-methoxy-3,8-dimethylxanthone] | > 175 | > 175 | > 175 | > 175 | > 175 |  | 
2 | COc1cccc2c1C(=O)c1c(O)c3c(c(O)c1C2=O)C[C@@](O)(C(=O)CO)C[C@@H]3O[C@H]1C[C@H](N)[C@H](O)[C@H](C)O1 [Doxorubicin, reference compound] | 0.2 | 11.9 |  |  |  |  | 
3 | COc1cc(O)c2c(=O)c3c(O)cc(C)cc3oc2c1O [Compound 1, 1,5,8-trihydroxy-6-methoxy-3-methylxanthone] | 19 | > 174 | 58.9 | > 174 | > 174 | 58.9 | active only against mammalian cell lines
4 | O=C(O)CCC(=O)OCCc1ccccc1 [Compound 7, 4-oxo-4-phenethoxybutanoic acid] | > 225 | > 225 | > 225 | > 225 | > 225 |  | 
5 | C[C@@H]1[C@H](O)[C@@H](C)/C=C/C=C/C=C/C=C/C=C/C=C/C=C/[C@H](O[C@@H]2O[C@H](C)[C@@H](O)[C@H](N)[C@@H]2O)C[C@@H]2O[C@](O)(C[C@@H](O)C[C@@H](O)[C@H](O)CC[C@@H](O)C[C@@H](O)CC(=O)O[C@H]1C)C[C@H](O)[C@H]2C(=O)O [Amphotericin B, reference compound] |  |  |  | 3.4 (≈ 3.14 µg/mL) | 1.7 (≈ 1.57 µg/mL) |  | 
6 | CCC(=O)c1cc(OC)cc2oc3cc(C)cc(O)c3c(=O)c12 [Compound 4, 1-hydroxy-6-methoxy-3-methyl-8-propionylxanthone] | > 160 | 42.5 | > 160 | > 160 | > 160 |  | active only against mammalian cell lines
7 | COc1cc(O)c2c(=O)c3c(O)cc(C)cc3oc2c1OC [Compound 2, 1,8-dihydroxy-5,6-dimethoxy-3-methylxanthone] | > 165 | > 165 | > 165 | > 165 | > 165 |  | 
